In assay [1] the test system is melanoma cell line SK-MEL-2. In words: Cell viability assay. Format: cell-based. The settings on record: Homo sapiens, SK-MEL-2, 72 h, read-out: Antiproliferative IC50 SK-MEL-2.
Assay [2] relates to colon cancer cell line HCT-116. Nature of the assay: Cell viability assay. The format is cell-based. The settings on record: Homo sapiens, HCT-116, 72 h, read-out: Antiproliferative IC50 HCT116.
Another assay addresses HDAC1 (Homo sapiens, UniProt Q13547). In words: In vitro HDAC enzyme assay. As to conditions: for inhibition at 0.5 µM: read-out: Inhibition% (inhibition rate, IR) against HDAC1, at a concentration of 500 nM. Format: biochemical.
In assay [3] the test system is normal bone marrow cells HS-5. In words: Cell viability assay. The format is cell-based. As to conditions: 72 h, read-out: Antiproliferative IC50 HS-5. An outline of the steps: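 Cells grown in IMDM with 20% FBS, 100 U per mL penicillin and 100 μg per mL streptomycin, then plated in 96-well format. Test compound exposure was 72 h. Alamar blue solution (1 mM, as added) was then applied for a further 5–6 h, and […] was read at 530/590 nm. Data were normalized to vehicle, as means of three independent measurements (standard errors <20%), and IC50 was calculated.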

Bounds are passed on as bounds.

Chain of HDAC1 (Q13547 whole entry): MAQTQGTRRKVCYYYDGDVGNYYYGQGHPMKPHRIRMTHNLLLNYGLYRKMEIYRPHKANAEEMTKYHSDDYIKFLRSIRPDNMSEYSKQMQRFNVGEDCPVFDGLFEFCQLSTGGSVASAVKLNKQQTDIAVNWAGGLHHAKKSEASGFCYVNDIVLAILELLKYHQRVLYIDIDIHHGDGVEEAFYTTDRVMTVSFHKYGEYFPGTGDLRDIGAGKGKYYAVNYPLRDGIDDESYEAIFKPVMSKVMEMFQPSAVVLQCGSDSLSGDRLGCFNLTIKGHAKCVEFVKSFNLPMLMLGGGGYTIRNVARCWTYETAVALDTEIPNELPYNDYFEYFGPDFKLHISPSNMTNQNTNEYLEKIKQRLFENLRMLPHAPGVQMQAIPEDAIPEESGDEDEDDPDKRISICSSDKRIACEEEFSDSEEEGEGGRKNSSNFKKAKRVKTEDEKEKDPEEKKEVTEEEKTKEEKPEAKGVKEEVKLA

With `O=C(CCCCCCNC(=O)c1cnc(N(c2ccccc2)c2ccccc2)nc1)NO` [ACY-1215, reference compound], the IC50 in assay [1] worked out at 4.5 ± 0.14 µM; in assay [2], 3.87 ± 0.11 µM.
As to `COc1ccc(CN2Cc3[nH]c4ccccc4c3C[C@H]2C(=O)NCCCCCCC(=O)NO)cc1` [Compound 9a, (S)-N-(7-(Hydroxyamino)-7-oxoheptyl)-2-(4-methoxybenzyl)-2,3,4,9-tetrahydro-1H-pyrido[3,4-b]indole-3-carboxamide], the inhibition at 0.5 µM at HDAC1 (duplicate) is 31.8%.
Same read-out and setting: the same measure for `COc1ccc([C@H]2N[C@H](C(=O)NCCCCCC(=O)NO)Cc3c2[nH]c2ccccc32)cc1` [Compound 9b, (1R,3S)-N-(6-(Hydroxyamino)-6-oxohexyl)-1-(4-methoxyphenyl)-2,3,4,9-tetrahydro-1H-pyrido[3,4-b]indole-3-carboxamide]: 23.2%.
Same read-out and setting: with `COc1ccc([C@H]2N[C@H](C(=O)NCCCCCCC(=O)NO)Cc3c2[nH]c2ccccc32)cc1` [Compound 9c, (1R,3S)-N-(7-(Hydroxyamino)-7-oxoheptyl)-1-(4-methoxyphenyl)-2,3,4,9-tetrahydro-1H-pyrido[3,4-b]indole-3-carboxamide] the figure was 41.3%; with `O=C(CCCCCNC(=O)[C@@H]1Cc2c([nH]c3ccccc23)[C@@H](c2ccccc2)N1)NO` [Compound 9d, (1R,3S)-N-(6-(Hydroxyamino)-6-oxohexyl)-1-phenyl-2,3,4,9-tetrahydro-1H-pyrido[3,4-b]indole-3-carboxamide], 39.6%.
In the case of `COc1ccc(CN2[C@H](C)c3[nH]c4ccccc4c3C[C@H]2C(=O)NCCCCCC(=O)NO)cc1` [Compound 9e, (1R,3S)-N-(6-(Hydroxyamino)-6-oxohexyl)-2-(4-methoxybenzyl)-1-methyl-2,3,4,9-tetrahydro-1H-pyrido[3,4-b]indole-3-carboxamide], the inhibition at 0.5 µM on HDAC1 (duplicate) stood at 58.1%.
As for `COc1ccc(CN2[C@H](C)c3[nH]c4ccccc4c3C[C@H]2C(=O)NCCCCCCC(=O)NO)cc1` [Compound 9f, (1R,3S)-N-(7-(Hydroxyamino)-7-oxoheptyl)-2-(4-methoxybenzyl)-1-methyl-2,3,4,9-tetrahydro-1H-pyrido[3,4-b]indole-3-carboxamide], the inhibition at 0.5 µM at HDAC1 (duplicate) worked out at 40.8%.
On the same count and under the same terms, with `O=C(CCCCCCNC(=O)[C@@H]1Cc2c([nH]c3ccccc23)[C@@H](c2ccc(Cl)cc2)N1)NO` [Compound 9g, (1R,3S)-1-(4-Chlorophenyl)-N-(7-(hydroxyamino)-7-oxoheptyl)-2,3,4,9-tetrahydro-1H-pyrido[3,4-b]indole-3-carboxamide] the figure was 65.4%; with `COc1ccc([C@H]2N[C@H](C(=O)NCCCCCCC(=O)NO)Cc3c2[nH]c2ccccc32)cc1OC` [Compound 9h, (1R,3S)-1-(3,4-Dimethoxyphenyl)-N-(7-(hydroxyamino)-7-oxoheptyl)-2,3,4,9-tetrahydro-1H-pyrido[3,4-b]indole-3-carboxamide], 46.5%.
Turning to `O=C(CCCCCCNC(=O)[C@@H]1Cc2c([nH]c3ccccc23)[C@@H](C2CC2)N1)NO` [Compound 9i, (1R,3S)-1-Cyclopropyl-N-(7-(hydroxyamino)-7-oxoheptyl)-2,3,4,9-tetrahydro-1H-pyrido[3,4-b]indole-3-carboxamide], the inhibition at 0.5 µM at HDAC1 (duplicate) is 77.3%.
The same measure, in the same setting: the same measure for `COc1ccc(CN2Cc3[nH]c4ccccc4c3C[C@@H]2C(=O)NCCCCCCC(=O)NO)cc1` [Compound 13a, (R)-N-(7-(Hydroxyamino)-7-oxoheptyl)-2-(4-methoxybenzyl)-2,3,4,9-tetrahydro-1H-pyrido[3,4-b]indole-3-carboxamide]: 44.3%.
On the same count and under the same terms, with `COc1ccc([C@@H]2N[C@@H](C(=O)NCCCCCC(=O)NO)Cc3c2[nH]c2ccccc32)cc1` [Compound 13b, (1S,3R)-N-(6-(Hydroxyamino)-6-oxohexyl)-1-(4-methoxyphenyl)-2,3,4,9-tetrahydro-1H-pyrido[3,4-b]indole-3-carboxamide] the figure was 49.2%.
For the compound `COc1ccc([C@@H]2N[C@@H](C(=O)NCCCCCCC(=O)NO)Cc3c2[nH]c2ccccc32)cc1` [Compound 13c, (1S,3R)-N-(7-(Hydroxyamino)-7-oxoheptyl)-1-(4-methoxyphenyl)-2,3,4,9-tetrahydro-1H-pyrido[3,4-b]indole-3-carboxamide], the IC50 on HDAC1 was 0.047 ± 0.00125 µM. In addition, the “Inhibition% (inhibition rate, IR) against HDAC1” value on HDAC1 (at a concentration of 500 nM, duplicate, 0.5 µM) came out at 81.6%. Moreover, the inhibition at 0.5 µM at HDAC1 (duplicate) stood at 66%.
For the compound `COc1ccc(CN2[C@@H](C(=O)NCCCCCC(=O)NO)Cc3c([nH]c4ccccc34)[C@@H]2C)cc1` [Compound 13e, (1S,3R)-N-(6-(Hydroxyamino)-6-oxohexyl)-2-(4-methoxybenzyl)-1-methyl-2,3,4,9-tetrahydro-1H-pyrido[3,4-b]indole-3-carboxamide], the IC50 in assay [1] is 9.65 ± 0.46 µM; in assay [2] it was 8.34 ± 0.24 µM; in assay [3], above 50 µM; at HDAC1 it was 0.0536 ± 0.0025 µM. Further, on HDAC1 (duplicate), the inhibition at 0.5 µM amounted to 84.8%.
For `COc1ccc(CN2[C@@H](C(=O)NCCCCCCC(=O)NO)Cc3c([nH]c4ccccc34)[C@@H]2C)cc1` [Compound 13f, (1S,3R)-N-(7-(Hydroxyamino)-7-oxoheptyl)-2-(4-methoxybenzyl)-1-methyl-2,3,4,9-tetrahydro-1H-pyrido[3,4-b]indole-3-carboxamide], in that order: 5.7 ± 0.12 µM, 4.22 ± 0.12 µM, above 50 µM, 0.0224 ± 0.00084 µM and 91.4%.
Taken in the same sequence, the figures for `O=C(CCCCCCNC(=O)[C@H]1Cc2c([nH]c3ccccc23)[C@H](C2CC2)N1Cc1ccccc1)NO` [Compound 13g, (1S,3R)-2-Benzyl-1-cyclopropyl-N-(7-(hydroxyamino)-7-oxoheptyl)-2,3,4,9-tetrahydro-1H-pyrido[3,4-b]indole-3-carboxamide] were 3.16 ± 0.08 µM, 3.2 ± 0.09 µM, above 50 µM, 0.0104 ± 0.00065 µM and 98.2%.
For the compound `O=C(CCCCCNC(=O)[C@H]1Cc2c([nH]c3ccccc23)[C@H](c2ccc(Cl)cc2)N1)NO` [Compound 13h, (1S,3R)-1-(4-Chlorophenyl)-N-(6-(hydroxyamino)-6-oxohexyl)-2,3,4,9-tetrahydro-1H-pyrido[3,4-b]indole-3-carboxamide], the inhibition at 0.5 µM on HDAC1 (duplicate) was found to be 51.3%.
As for `O=C(CCCCCCNC(=O)[C@H]1Cc2c([nH]c3ccccc23)[C@H](c2ccc(Cl)cc2)N1)NO` [Compound 13i, (1S,3R)-1-(4-Chlorophenyl)-N-(7-(hydroxyamino)-7-oxoheptyl)-2,3,4,9-tetrahydro-1H-pyrido[3,4-b]indole-3-carboxamide], the IC50 is 7.84 ± 0.26 µM in assay [1], 7.55 ± 0.18 µM in assay [2] and above 50 µM in assay [3]. Further, on HDAC1 (duplicate), the inhibition at 0.5 µM amounted to 66%.
Consider `COc1ccc([C@@H]2N[C@@H](C(=O)NCCCCCCC(=O)NO)Cc3c2[nH]c2ccccc32)cc1OC` [Compound 13j, (1S,3R)-1-(3,4-Dimethoxyphenyl)-N-(7-(hydroxyamino)-7-oxoheptyl)-2,3,4,9-tetrahydro-1H-pyrido[3,4-b]indole-3-carboxamide], for which the inhibition at 0.5 µM on HDAC1 (duplicate) turned out to be 72.5%.
